SMILES strings stand for the structures. The source made the active and inactive calls. The rule behind the calls is not given here.

The test system of experiment [1] is U2OS. Briefly: Effect on mitochondrial dysfunction in human U2OS cells at 2 uM incubated for 24 hrs by pathway over-representation analysis. The class given is functional, cell-based. Put shortly:
(§1)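 U-2OS seeded at 1 × 10⁶ cells in T75 flasks, treated next day for 24 h at 37 °C versus DMSO. Cells were lysed by freeze–thaw, reduced with TCEP at 55 °C, alkylated with iodoacetamide, acetone-precipitated and trypsin-digested. Peptides were TMT-labelled, split into 10 fractions by high-pH C18, then run on nanoHPLC-MS/MS (orbitrap). Biological triplicates, with pathway over-representation analysis.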

Experiment [2] deals with U2OS. Briefly: Effect on glycolysis in human U2OS cells assessed as increase in ECAR level at 2 to 10 uM of acute treatment by Seahorse analysis. The class given is functional, cell-based. The note with it: dose 2-10 µM. An outline of the steps:
(§2)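 Seahorse XFp Mito Stress Test on U-2OS, 2 × 10⁵ cells per well, seeded overnight. Assay medium was pH 7.4 DMEM with 2 mM GlutaMAX, 1 mM pyruvate and 25 mM glucose. For acute runs, compound was injected after 5 baseline reads, then 10 reads. Otherwise cells were pretreated 24 h. Then oligomycin A, FCCP and rotenone/antimycin A were added. OCR/ECAR were background-subtracted and normalized to the last baseline (100%). Mean ± SD, n = 3.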

Experiment [3] has as its system U2OS. Briefly: Induction of integrated stress response in human U2OS cells assessed as increase ATF4 level at 2 uM incubated for 24 hrs by Western blot analysis. The format is functional, cell-based. Put shortly: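 U-2OS grown to 80% confluence in 6-well plates were treated 24 h at 37 °C versus DMSO. ATF4 was detected by immunoblotting, with vinculin as reference protein.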
Background: In western blotting, separated proteins are transferred to a membrane and probed.

Experiment [4] relates to U2OS. Briefly: Effect on glycolysis in human U2OS cells assessed as increase in ECAR level at highest concentration measured after 24 hrs by Seahorse analysis. The format is functional, cell-based. Put shortly:
as §2

In experiment [5] the test system is U2OS. As to the kind of experiment: Effect on mitochondrial respiration in human U2OS cells assessed as suppression of OCR level at 2 to 10 uM of acute treatment by Seahorse analysis. The class given is functional, cell-based. The note with it: dose 2-10 µM. An outline of the steps: as §2
In the next experiment the test system is HEK-293T. As to the kind of experiment: Upregulation of HIF1 level in HEK293T cells transfected with HIF1/luc at 2 uM incubated for 24 hrs by Renilla luciferase base assay. The format is functional, cell-based. The note with it: Homo sapiens. Put shortly: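 HEK293T were co-transfected (Lipofectamine 2000) with a PGK1-HRE-driven destabilized firefly luciferase reporter and constitutive TK-Renilla. Cells were seeded at 2.5 × 10⁴/well, then treated 24 h the next day, with 100 μM CoCl₂ and 10 μM ML228 as controls. Dual-Glo readout: firefly was normalized to Renilla and expressed as fold induction over DMSO.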

The test system of experiment [6] is U2OS. As to the kind of experiment: Effect on oxidative phosphorylation in human U2OS cells at 2 uM incubated for 24 hrs by pathway over-representation analysis. The class given is functional, cell-based. An outline of the steps: as §1
The subject of experiment [7] is U2OS. As to the kind of experiment: Induction of mitochondrial network fragmentation in human U2OS cells at 2 uM incubated for 24 hrs by CellLight Mitochondria-GFP assay. The class given is functional, cell-based. Put shortly:
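U-2OS were transduced with CellLight Mitochondria-GFP BacMam 2.0 one day before treatment. 3000 cells/well were seeded in chamber slides. After compound addition, live cells were imaged by confocal microscopy (488/555 nm) continuously over 24 h at 37 °C, 5% CO₂.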

For experiment [8], the system named is U2OS. As to the kind of experiment: Inhibition of cell confluence in human U2OS cells at 2 uM measured after 48 hrs by PI/caspase-3/7 Green dye based analysis. The format is functional. Put shortly:
(§3)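 U-2OS at 5000/well were incubated overnight, then given medium with compound or DMSO plus propidium iodide and CellEvent Caspase-3/7 Green. Cells were imaged hourly for 48 h by live-cell imaging. Phase confluence gave growth; red and green object confluence gave PI-positive cells and caspase-3/7 activity.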

Experiment [9] concerns U2OS. Briefly: Effect on HIF1 signaling in human U2OS cells at 2 uM incubated for 24 hrs by pathway over-representation analysis. The format is functional, cell-based. An outline of the steps:
as §1

Experiment [10] relates to U2OS. Briefly: Induction of integrated stress response in human U2OS cells assessed as increase ATF4 mRNA level at 2 uM incubated for 24 hrs by RT-qPCR analysis. The format is functional, cell-based. Put shortly: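 U-2OS at 1 × 10⁵/well in 6-well plates were grown 24 h to ~80% confluence, then treated 24 h versus DMSO. Total RNA (DNase-treated) was reverse-transcribed and ATF4 measured by SYBR Green qPCR. Expression was calculated by ΔΔCt against GAPDH, with DMSO set to 100%. Mean ± SD, n = 3.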
(In general: In qPCR the cycle at which signal appears reflects the starting amount.)

Experiment [11] concerns U2OS. As to the kind of experiment: Effect on mitochondrial respiration in human U2OS cells assessed as suppression of OCR level measured after 24 hrs by Seahorse analysis. The class given is functional, cell-based. Put shortly: as §2
For experiment [12], the system named is U2OS. As to the kind of experiment: Induction of oxidative stress in human U2OS cells assessed as increase in mitochondrial superoxide level at 2 uM incubated for 1 hr by MitoSox Red staining based analysis. The format is functional, cell-based. An outline of the steps:
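U-2OS at 15,000/well were preloaded 30 min with 5 μM MitoSOX Red plus Hoechst in plain DMEM. They were then treated 60 min in complete DMEM, fixed in 0.5% paraformaldehyde, and imaged at 10×. Integrated MitoSOX intensity per cell was normalized to DMSO (0%) and 10 μM CDNB (100%). Mean ± SD, n = 3.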

Experiment [13] deals with U2OS. As to the kind of experiment: Inhibition of cell confluence in human U2OS cells at 10 uM measured after 48 hrs by PI/caspase-3/7 Green dye based analysis. The format is functional. Put shortly:
as §3

The subject of experiment [14] is U2OS. As to the kind of experiment: Effect on mitochondrial respiration in human U2OS cells assessed as suppression of OCR level at 10 uM measured after 24 hrs by Seahorse analysis relative to control. The format is functional. An outline of the steps:
as §2

Experiment [15] deals with U2OS. As to the kind of experiment: Induction of mitochondrial fragmentation in human U2OS cells assessed as puncta-like staining at 2 uM incubated for 20 hrs by Mito Tracker Deep Red dye based CPA assay. The class given is functional, cell-based. Put shortly: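 Cell Painting: U-2OS were seeded at 1600 cells/well, then dosed 4 h later for 20 h at 37 °C against a matched-% DMSO control. Live cells were stained 30 min with 100 nM MitoTracker Deep Red, then fixed in 3.7% formaldehyde and permeabilized with 0.1% Triton X-100. They were co-stained with phalloidin, concanavalin A, Hoechst, WGA and SYTO 14. Imaging was high-content, run as triplicate plates; features are Z-scores versus DMSO median/MAD.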

The test system of experiment [16] is U2OS. Briefly: Effect on mitochondrial membrane potential in human U2OS cells at 2 uM incubated for 24 hrs by TRME staining based analysis. The format is functional, cell-based. Put shortly:
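U-2OS (5 × 10³/well) were treated 24 h, then given 20 μM FCCP or 0.5% DMSO controls for 10 min. Cells were stained 30 min at 37 °C with 1 μM TMRE plus Hoechst-33342 in complete DMEM, washed, and imaged live in 0.2% BSA/PBS at 10× (TMRE ex/em 549/575 nm).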

For the compound `CCOC(=O)CCNc1cc(N2CCc3ccccc3CC2)nc(-c2ccccn2)n1`, the result in the experiment with U2OS [1], with U2OS [3], in the experiment with U2OS [4], with HEK-293T, with U2OS [6] and in the experiment with U2OS [7] was Active. Moreover, the outcome in the experiment with U2OS [10], in the experiment on U2OS [12] and in the experiment on U2OS [15] was Active. The result in the experiment on U2OS [2], in the experiment with U2OS [5], in the experiment with U2OS [9] and in the experiment on U2OS [16] was inactive. Also, in the experiment with U2OS [8], the inhibition result is “inactive”. The figures for the Activity result with U2OS [11] and in the experiment with U2OS [14] were “Dose-Dependent Effect” and approximately 100%, respectively. Moreover, in the experiment with U2OS [13], the inhibition entry was “Active”.

The record behind these values is ChEMBL document CHEMBL5550188, “Detection of a Mitochondrial Fragmentation and Integrated Stress Response Using the Cell Painting Assay” (2024).
